Tested on: Fibroblast
Assay: Multiplex assay against human fibroblast
Format: toxicity, cell-based
Procedure, shortened: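 Values for tubulin, mitochondrial-mass and membrane-permeability phenotypes are per cents of cells with healthy nuclei. These cells were identified by CellPathfinder machine-learning gating of live cells that had been stained at seeding with Hoechst33342, BioTracker Green Microtubule Cytoskeleton Dye, MitoTracker Red and Annexin V Alexa Fluor 680 and imaged on a CQ1 microscope at 37°C and 5% CO2 after compound addition. The gating first set Hoechst high-intensity objects apart from normal cells, then split normal cells into healthy, pyknosed or fragmented nuclei, and pyknosed cells into mitotic or apoptotic.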

[1] = 12 h, 1 µM, compound concentration 1 uM, replicate 1
[2] = 12 h, 1 µM, compound concentration 1 uM, replicate 2
[3] = 12 h, 10 µM, compound concentration 10 uM, replicate 1
[4] = 12 h, 10 µM, compound concentration 10 uM, replicate 2
[5] = 24 h, 1 µM, compound concentration 1 uM, replicate 1
[6] = 24 h, 1 µM, compound concentration 1 uM, replicate 2
[7] = 24 h, 10 µM, compound concentration 10 uM, replicate 1
[8] = 24 h, 10 µM, compound concentration 10 uM, replicate 2
[9] = 48 h, 1 µM, compound concentration 1 uM, replicate 1
[10] = 48 h, 1 µM, compound concentration 1 uM, replicate 2
[11] = 48 h, 10 µM, compound concentration 10 uM, replicate 1
[12] = 48 h, 10 µM, compound concentration 10 uM, replicate 2

## Cc1cc(NC(=O)NCCN2CCC(O)(Cc3ccccc3)CC2)c2ccccc2n1 [PALOSURAN]
[1]
  Population Apoptotic (%): 37%
  Population Fragmented Nuclei (%): 10%
  Population Healthy Nuclei (%): 77%
  Population Hoechst High Intensity Objects (%): 2%
  Population Membrane Permeable-Phenotype (%): 3%
  Population Mitochondria Different-Phenotype (%): 1%
  Population Mitotic Cells (%): 62%
  Population Normal (%): 97%
  Population Pyknosed Nuclei (%): 12%
  Population Tubulin-Different-Phenotype (%): 19%
  Total Cell Count: 133
[2]
  Population Apoptotic (%): 40%
  Population Fragmented Nuclei (%): 26%
  Population Healthy Nuclei (%): 44%
  Population Hoechst High Intensity Objects (%): 9%
  Population Membrane Permeable-Phenotype (%): 1%
  Population Mitochondria Different-Phenotype (%): 13%
  Population Mitotic Cells (%): 59%
  Population Normal (%): 90%
  Population Pyknosed Nuclei (%): 28%
  Population Tubulin-Different-Phenotype (%): 46%
  Total Cell Count: 143
[3]
  Population Apoptotic (%): 40%
  Population Fragmented Nuclei (%): 14%
  Population Healthy Nuclei (%): 69%
  Population Hoechst High Intensity Objects (%): 1%
  Population Membrane Permeable-Phenotype (%): 0%
  Population Mitochondria Different-Phenotype (%): 13%
  Population Mitotic Cells (%): 59%
  Population Normal (%): 98%
  Population Pyknosed Nuclei (%): 15%
  Population Tubulin-Different-Phenotype (%): 37%
  Total Cell Count: 178
[4]
  Population Apoptotic (%): 41%
  Population Fragmented Nuclei (%): 28%
  Population Healthy Nuclei (%): 49%
  Population Hoechst High Intensity Objects (%): 6%
  Population Membrane Permeable-Phenotype (%): 3%
  Population Mitochondria Different-Phenotype (%): 3%
  Population Mitotic Cells (%): 58%
  Population Normal (%): 93%
  Population Pyknosed Nuclei (%): 22%
  Population Tubulin-Different-Phenotype (%): 51%
  Total Cell Count: 113
[5]
  Population Apoptotic (%): 53%
  Population Fragmented Nuclei (%): 15%
  Population Healthy Nuclei (%): 73%
  Population Hoechst High Intensity Objects (%): 2%
  Population Membrane Permeable-Phenotype (%): 1%
  Population Mitochondria Different-Phenotype (%): 0%
  Population Mitotic Cells (%): 46%
  Population Normal (%): 97%
  Population Pyknosed Nuclei (%): 10%
  Population Tubulin-Different-Phenotype (%): 17%
  Total Cell Count: 129
[6]
  Population Apoptotic (%): 40%
  Population Fragmented Nuclei (%): 27%
  Population Healthy Nuclei (%): 50%
  Population Hoechst High Intensity Objects (%): 6%
  Population Membrane Permeable-Phenotype (%): 14%
  Population Mitochondria Different-Phenotype (%): 21%
  Population Mitotic Cells (%): 60%
  Population Normal (%): 93%
  Population Pyknosed Nuclei (%): 22%
  Population Tubulin-Different-Phenotype (%): 62%
  Total Cell Count: 119
[7]
  Population Apoptotic (%): 42%
  Population Fragmented Nuclei (%): 14%
  Population Healthy Nuclei (%): 77%
  Population Hoechst High Intensity Objects (%): 1%
  Population Membrane Permeable-Phenotype (%): 0%
  Population Mitochondria Different-Phenotype (%): 8%
  Population Mitotic Cells (%): 57%
  Population Normal (%): 98%
  Population Pyknosed Nuclei (%): 8%
  Population Tubulin-Different-Phenotype (%): 37%
  Total Cell Count: 178
[8]
  Population Apoptotic (%): 60%
  Population Fragmented Nuclei (%): 30%
  Population Healthy Nuclei (%): 47%
  Population Hoechst High Intensity Objects (%): 3%
  Population Membrane Permeable-Phenotype (%): 3%
  Population Mitochondria Different-Phenotype (%): 1%
  Population Mitotic Cells (%): 40%
  Population Normal (%): 96%
  Population Pyknosed Nuclei (%): 22%
  Population Tubulin-Different-Phenotype (%): 48%
  Total Cell Count: 117
[9]
  Population Apoptotic (%): 50%
  Population Fragmented Nuclei (%): 16%
  Population Healthy Nuclei (%): 72%
  Population Hoechst High Intensity Objects (%): 3%
  Population Membrane Permeable-Phenotype (%): 0%
  Population Mitochondria Different-Phenotype (%): 2%
  Population Mitotic Cells (%): 50%
  Population Normal (%): 96%
  Population Pyknosed Nuclei (%): 11%
  Population Tubulin-Different-Phenotype (%): 15%
  Total Cell Count: 126
[10]
  Population Apoptotic (%): 61%
  Population Fragmented Nuclei (%): 42%
  Population Healthy Nuclei (%): 44%
  Population Hoechst High Intensity Objects (%): 7%
  Population Membrane Permeable-Phenotype (%): 14%
  Population Mitochondria Different-Phenotype (%): 14%
  Population Mitotic Cells (%): 38%
  Population Normal (%): 92%
  Population Pyknosed Nuclei (%): 13%
  Population Tubulin-Different-Phenotype (%): 61%
  Total Cell Count: 149
[11]
  Population Apoptotic (%): 55%
  Population Fragmented Nuclei (%): 19%
  Population Healthy Nuclei (%): 69%
  Population Hoechst High Intensity Objects (%): 5%
  Population Membrane Permeable-Phenotype (%): 0%
  Population Mitochondria Different-Phenotype (%): 10%
  Population Mitotic Cells (%): 44%
  Population Normal (%): 94%
  Population Pyknosed Nuclei (%): 10%
  Population Tubulin-Different-Phenotype (%): 36%
  Total Cell Count: 186
[12]
  Population Apoptotic (%): 61%
  Population Fragmented Nuclei (%): 38%
  Population Healthy Nuclei (%): 44%
  Population Hoechst High Intensity Objects (%): 2%
  Population Membrane Permeable-Phenotype (%): 2%
  Population Mitochondria Different-Phenotype (%): 6%
  Population Mitotic Cells (%): 38%
  Population Normal (%): 97%
  Population Pyknosed Nuclei (%): 16%
  Population Tubulin-Different-Phenotype (%): 61%
  Total Cell Count: 112

From ChEMBL document CHEMBL5058577, “EUbOPEN Chemogenomics Library 2 (Multiplex)” (2022)
